CHT PAM = CHT positive allosteric modulators, primary screen, cell-based, membrane potential dye, choline EC20 | High affinity choline transporter 1 (Homo sapiens), Q9GZV3 | CHT-expressing cells; active compounds read high; LV-AA mutant CHT in HEK293 cells | B-score at 10 µM | 310,000 tested, 0.49% active | AID 488977, 2010;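 active means initial fluorescence not abnormally high and integrated response B-score, plate-corrected, over 3 SD above library mean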
Target sequence (Q9GZV3 whole entry, looked up): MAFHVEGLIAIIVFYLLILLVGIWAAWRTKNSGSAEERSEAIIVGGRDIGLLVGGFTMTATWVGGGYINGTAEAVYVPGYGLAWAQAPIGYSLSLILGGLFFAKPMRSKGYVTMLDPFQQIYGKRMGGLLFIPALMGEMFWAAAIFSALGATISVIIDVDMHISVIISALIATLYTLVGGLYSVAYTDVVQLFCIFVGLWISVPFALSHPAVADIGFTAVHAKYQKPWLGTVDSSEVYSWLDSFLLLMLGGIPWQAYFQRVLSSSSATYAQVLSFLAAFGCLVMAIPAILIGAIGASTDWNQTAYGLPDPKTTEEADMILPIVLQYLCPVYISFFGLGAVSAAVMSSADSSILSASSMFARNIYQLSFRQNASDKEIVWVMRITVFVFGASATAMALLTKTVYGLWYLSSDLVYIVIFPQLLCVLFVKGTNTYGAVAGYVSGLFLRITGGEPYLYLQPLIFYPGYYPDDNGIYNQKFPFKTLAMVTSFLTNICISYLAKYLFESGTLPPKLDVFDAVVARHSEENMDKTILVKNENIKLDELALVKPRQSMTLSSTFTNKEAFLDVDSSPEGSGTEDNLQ
VIM-2 inhibitor = VIM-2 metallo-beta-lactamase inhibitors, primary screen, biochemical, epi-absorbance readout, Pseudomonas aeruginosa enzyme | AID 1527, 2009 | purified VIM-2, nitrocefin hydrolysis, epi-absorbance fluorescence | 290,000 tested, 0.89% active | inhibition, % at 5.6 µM;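 active means inhibition above the mean of all tested compounds plus 3 SD, cutoff set per screening run, cut at about 7.5% in these data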;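 further: red hydrolysis product quenches plate fluorescence so inhibitors raise well fluorescence; 0% = enzyme with DMSO and 100% = DMSO without enzyme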
IMP-1 inh = IMP-1 metallo-beta-lactamase inhibitors, primary screen, biochemical, epi-absorbance readout, Pseudomonas aeruginosa enzyme. 290,000 tested, 0.45% active. metallo-beta-lactamase IMP-1 (Pseudomonas aeruginosa). inhibition, % at 5.6 µM. AID 1556, 2009. purified IMP-1, nitrocefin hydrolysis, epi-absorbance fluorescence;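 active means inhibition above the mean plus 3 SD of all compounds in the same screening run, cut at about 4.5% in these data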;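 further: 0% = IMP-1 with DMSO and 100% = DMSO wells lacking enzyme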
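System: purified IMP-1 / Input: IMP-1 dispensed at 0.2 nM / Medium: 50 mM HEPES pH 7.1, 50 µM ZnSO4, 0.05% Brij 35 / Timing: 15 min enzyme–compound preincubation, then 25 min nitrocefin reaction, 25 °C / Technique: plate fluorescence quenching by hydrolysis product, ex 480/em 530 nm / Repeats: singlicate testing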
ANO1 activ = TMEM16A chloride channel activators or potentiators, primary screen, cell-based, HTS | HEK293 TMEM16A/YFP-H148Q/I152L, iodide quench fluorescence; active compounds read low | B-score at 10 µM | 340,000 tested, 0.3% active;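 active means fluorescence-ratio B-score plate-corrected deviation score at least 3 library SD below zero, with starting fluorescence score within 5 deviations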;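 further: channel opened by trigger with iodide after compound preincubation; score built on the fluorescence ratio of max minus min over baseline; more negative score means more quench and so TMEM16A activation or potentiation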
TMEM16A inh = TMEM16A chloride channel inhibitors, primary screen, cell-based, HTS; Anoctamin-1 (Mus musculus), Q8BHY3; HEK293 TMEM16A/YFP iodide influx fluorescence, ionomycin; normalized B-score (activity score, 25-100; higher = stronger inhibition) at 10 µM; 310,000 tested, 1.2% active;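 active means ratio plate-corrected score three or more library SD toward inhibition, starting fluorescence score within five deviations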;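 further: score derived from kinetic fluorescence span divided by baseline fluorescence per well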
CHT inh = inhibitors of human choline transporter CHT; CHT-expressing cells, membrane potential dye, choline response; active compounds read low; B-score at 10 µM; 310,000 tested, 0.86% active; AID 488975, 2010;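 active means B-score over 3 SD under the library average, and starting fluorescence ratio not unusually high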;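 further: choline stimulus applied at its EC90 after an EC20 pre-addition; B-score computed on integrated fluorescence ratio after choline addition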
TMEM16A reconf = TMEM16A chloride channel inhibitors, confirmation, cell-based, re-confirmation. inhibition, % at 10 µM. HEK293 TMEM16A/YFP-H148Q, iodide quench fluorescence; ionomycin added to raise cell calcium. AID 652189, 2013. shares compounds with TMEM16A inh. 2,300 tested, 39% active;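 active means mean duplicate percent inhibition, scaled so buffer wells are 0 and the reference blocker 100, over three buffer SD above buffer mean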
TMEM16A Ca cntr = calcium mobilization in TMEM16A/YFP HEK293 cells, confirmation, counter-screen for TMEM16A inhibitor project. calcium response (% of ionomycin), % at 10 µM. shares compounds with TMEM16A inh. 2,300 tested, 2% active. Fluo4 calcium mobilization;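 active means duplicate-averaged calcium signal over 20% of the ionomycin maximum, relative to buffer baseline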;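 further: each well's signal is peak minus trough fluorescence divided by its pre-addition baseline; 0% = buffer wells and 100% = ionomycin wells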
YFP-HEK293 quench = iodide YFP quench changes in parental YFP-HEK293, counter-screen for TMEM16A inhibitor project, cell-based; shares compounds with TMEM16A inh; ionomycin; YFP ratio F(max-min)/F0 at 10 µM; 2,300 tested, under 10 active; AID 652233, 2013;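 active means yellow fluorescent protein signal ratio exceeding the buffer control mean by over 5 SD of those controls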;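 further: ratio is mean of duplicate wells from kinetic YFP trace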
ClC-1 rat inh = ClC-1 chloride channel inhibition, selectivity assay for TMEM16A inhibitor project, cell-based, voltage-dependent ClC-1; shares compounds with TMEM16A inh; CHO ClC-1-YFP, iodide influx fluorescence quench; iodide control reads 0, buffer control 100; ratio percent, % at 10 µM; 2,300 tested, under 10 active; AID 652236, 2013;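 active means duplicate-mean ratio percent above the mean of iodide-only control wells, which defines zero, plus 5 of their SD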;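 further: higher percent means stronger block of ClC-1 iodide influx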
Active calls of the source: *; i = inactive; . = no result given. Compounds with a hit are over-represented: about 3.4% of the library has one in this group of screens.

SMILES	CHT PAM	VIM-2 inhibitor	IMP-1 inh	ANO1 activ	TMEM16A inh	CHT inh	TMEM16A reconf	TMEM16A Ca cntr	YFP-HEK293 quench	ClC-1 rat inh
CC(=O)Nc1ccc(NC(=O)c2ccc(CN3CCc4ccccc4C3)cc2)cc1	i	-1	-3	i	i	i	.	.	.	.
COc1ccc(CNc2ccc(-c3ccc(OC)cc3)nn2)cc1	i	-3	-3	i	100*	i	i	i	-0.54	-4
Clc1cccc(-c2nc(-c3ccc(-c4nn[nH]n4)cc3)no2)c1	.	.	.	i	.	.	.	.	.	.
CCCOc1ccc(/C=C2/C(=O)ON=C2C)cc1OCC	i	2	-2	i	i	i	.	.	.	.
CCCCC1(C)OC(=O)C(=Cc2ccc(N(C)C)cc2)C(=O)O1 (configuration not stated)	i	1	1	i	i	i	22%*	i	-0.88	-12
O=C(O)c1c[nH]c2c([N+](=O)[O-])cccc2c1=O	.	.	.	i	.	.	.	.	.	.
Cc1ccc(-n2nc3c(=O)n(C(C)C(=O)NCCC4=CCCCC4)nc(C)c3c2C)cc1 (configuration not stated)	i	-3	-3	i	25*	i	i	i	-1.3	-4
Cn1c(=O)c2c(nc(N3CCOCC3)n2CCc2ccccc2)n(C)c1=O	i	-3	-1	i	i	i	.	.	.	.
Cc1nc2ccccn2c1-c1csc(NCc2ccco2)n1	i	0	1	i	25*	i	i	i	-0.96	-8
O=C(Nc1ccc(Cc2nc3ccccc3s2)cc1)c1ccncc1	i	0	-3	i	25*	i	17%*	i	-0.98	-12
O=C(NCCC(=O)N1CCC2(CC1)NCCc1[nH]cnc12)c1cccc(Br)c1	i	-1	-2	i	i	i	.	.	.	.
Cc1cc(/C=N/n2cnnc2)c(C)n1-c1ccc(OCc2ccc(F)cc2)cc1	i	0	0	i	100*	i	i	i	-1.1	-18
CCOC(=O)N1CCC(NC(=O)C(CC(C)C)NC(=O)C2CCC(C)CC2)CC1 (configuration not stated)	i	-3	1	i	100*	i	i	i	-1.1	-2
CNC(C)C#Cc1ccc2c(=O)c3cc(C)c(C)cc3oc2c1 (configuration not stated)	i	.	.	i	i	i	.	.	.	.
Clc1ccccc1Nc1nnc(-c2ccncc2)s1	i	-2	-1	i	i	i	.	.	.	.
Cc1cc(OCC(=O)Nc2ccc(N3CCN(C)CC3)cc2)ccc1Cl	i	4	-4	i	i	i	.	.	.	.
S=c1[nH]nc(Cn2cnc3ccccc32)n1-c1ccccc1	i	-4	-2	i	i	i	.	.	.	.
CC(=NNC(=S)N1CCN(c2ccccn2)CC1)c1nccs1	.	.	.	i	.	.	.	.	.	.
Cc1ccc(CNC(=O)CC(C)S(=O)(=O)c2ccc3c(c2)NC(=O)C(C)S3)cc1 (configuration not stated)	i	-1	-3	i	25*	i	22%*	i	-0.95	-8
Cc1cccc(N(O)C(=O)Nc2cccc(Cl)c2)c1	i	4	0	i	i	i	.	.	.	.
Oc1ccc(Nc2nc(-c3ccc4ccccc4c3)cs2)cc1	i	-3	-2	i	i	i	.	.	.	.
CSCC[C@H](NC(=O)OC(C)(C)C)c1nnc(SCc2ccc(F)cc2)o1	i	-2	-3	i	100*	i	i	i	-0.94	-3
CCCC1SCC(C)(C)NC1=O (configuration not stated)	.	.	.	i	.	.	.	.	.	.
CCOc1ccccc1NC(=O)Nc1c(C)n(-c2ccccc2)c(=O)n1C	i	0	-3	i	100*	i	i	i	-0.81	-1
CCOC(=O)c1c(C)[nH]c(C(=O)C(C)Sc2ccc(Cl)cc2)c1C (configuration not stated)	i	-1	-2	i	25*	i	32%*	i	-1	-20
SMILES	CHT PAM	VIM-2 inhibitor	IMP-1 inh	ANO1 activ	TMEM16A inh	CHT inh	TMEM16A reconf	TMEM16A Ca cntr	YFP-HEK293 quench	ClC-1 rat inh
COc1ccc(CCNC(=O)CCN2C(=O)C(C)Oc3ccc(C)cc32)cc1OC (configuration not stated)	i	0	-8	i	100*	i	i	i	-1.2	-10
O=C(CC(Cc1ccccc1)c1ccco1)NC1CCCCC1 (configuration not stated)	i	-2	-3	i	i	i	i	i	-1.2	0
COc1ccccc1Nc1cc(C)nc(Nc2ccccc2OC)n1	.	.	.	i	.	.	.	.	.	.
COCCN(CCOC)C(=O)c1ccc(NS(=O)(=O)c2ccc3[nH]c(=O)[nH]c3c2)cc1	i	1	-3	i	i	i	.	.	.	.
COc1ccccc1-c1ccc(SCc2ccccc2)nn1	i	-3	-4	i	i	i	.	.	.	.
COc1ccc(Oc2nc3c(c(=O)n(C)c(=O)n3C)n2Cc2ccccc2)cc1	i	0	1	i	i	i	.	.	.	.
Cc1oc2c(c(=O)c1C)C(=O)CC(c1ccccc1)C2 (configuration not stated)	i	-3	-3	i	i	i	.	.	.	.
Cc1nc(-c2ccc(S(=O)(=O)Nc3ccc(Br)cc3Cl)s2)cs1	i	-4	-2	i	100*	i	34%*	i	-1.1	-20
